Calls of active or inactive are those of the source. The rule behind the calls is not given here.
Columns and labels:
[1] = Cmax in rat at 30 mg/kg; type: ADME, organism-based; parameters: dose 30 mg/kg; details: in vivo
Rattus norvegicus [2] = experiment: Increase of C-peptide level in Wistar rat at 10 mg/kg, po up to 5 mins; type: functional, organism-based; parameters: dose 10 mg/kg
In short: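 Male Wistar rats (300–350 g) with jugular and femoral vein catheters, one week post-surgery, fasted overnight. Randomized to vehicle (n = 19) or oral compound (n = 8). About 90 min after gavage, a hyperglycemic clamp was started: a glucose bolus into the femoral vein, then variable-rate infusion holding glucose at 190–210 mg/dL. Serum C-peptide was measured by RIA, first phase 0–5 min and second phase 10–90 min.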

Mus musculus [3] = experiment: Increase in glucagon level in GPR119 knockout mouse at 30 mg/kg, po after 60 mins; type: functional, organism-based; parameters: dose 30 mg/kg
In short: (§1)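 Wild-type and GPR119 knockout mice, fasted overnight, were dosed by oral gavage (30 mg/kg, 10 mL/kg, 0.5% HPMC/0.1% Tween80 vehicle). Plasma was obtained from cardiac blood at 60 min in chilled K2-EDTA containing DPP-4 inhibitor and aprotinin, then stored at −80 °C. Hormone levels were compared with vehicle; n = 8–10.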

Mus musculus [4] = experiment: Increase in PYY level in GPR119 knockout mouse at 30 mg/kg, po after 60 mins; type: functional, organism-based; parameters: dose 30 mg/kg; in short: as §1
Mus musculus [5] = experiment: Increase in PYY level in GPR119 transgenic wild type mouse at 30 mg/kg, po after 60 mins relative to control; type: functional; in short: as §1
PCC = experiment: Induction of GLP1 secretion in C57BL/6 mouse PCC cells at 0.1 to 1 uM after 24 hrs; type: functional, cell-based
In short: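 Primary colonic crypts were isolated from mouse colon by three 15 min, 37 °C digests with collagenase II, dispase I, DNase I and hyaluronidase, then pooled and washed. Crypts were seeded on Matrigel-coated plates in high-glucose DMEM with 10% FBS and allowed to attach for 24 h. GLP-1 secretion was then assayed as for GLUTag cells (2 h KRB exposure, electrochemiluminescent active GLP-1 immunoassay).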

Cytochrome P450 2C9 = Cytochrome P450 2C9 (Homo sapiens, UniProt P11712); experiment: Inhibition of CYP2C9; type: ADME
MAO-B = biological target: T1, MAO-B (Homo sapiens, UniProt P27338); experiment: Inhibition of MAO-B at 10 uM
T1 sequence (P27338 whole entry): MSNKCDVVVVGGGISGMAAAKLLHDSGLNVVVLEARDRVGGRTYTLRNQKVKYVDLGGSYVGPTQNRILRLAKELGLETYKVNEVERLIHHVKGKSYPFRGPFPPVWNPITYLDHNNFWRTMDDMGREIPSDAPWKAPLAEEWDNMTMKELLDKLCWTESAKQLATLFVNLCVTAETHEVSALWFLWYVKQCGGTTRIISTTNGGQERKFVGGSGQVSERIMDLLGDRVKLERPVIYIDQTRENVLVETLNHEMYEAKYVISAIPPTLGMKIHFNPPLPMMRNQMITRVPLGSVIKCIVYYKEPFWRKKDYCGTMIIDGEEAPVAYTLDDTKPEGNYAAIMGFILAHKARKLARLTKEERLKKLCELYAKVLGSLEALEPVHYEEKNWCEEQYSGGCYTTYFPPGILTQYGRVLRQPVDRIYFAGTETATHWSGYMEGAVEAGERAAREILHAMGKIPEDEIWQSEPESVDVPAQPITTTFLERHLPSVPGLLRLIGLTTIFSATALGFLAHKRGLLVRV
In short: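 Compound was tested at 10 μM in a panel of 68 receptors, ion channels and enzymes. Percent inhibition or stimulation was recorded.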

[6] = Clearance in mouse at 30 mg/kg; type: ADME, organism-based; parameters: dose 30 mg/kg; details: in vivo
Mus musculus [7] = experiment: Dose normalized AUC (0 to 24 hrs) in mouse at 30 mg/kg; type: ADME, organism-based; parameters: dose 30 mg/kg; details: in vivo
[8] = Oral bioavailability in rat at 30 mg/kg; type: ADME, organism-based; details: in vivo
Rattus norvegicus [9] = species on record: Rattus norvegicus; experiment: Potentiation of 3 mM of glucose-induced insulin secretion in rat islet at 0.3 uM

Cytochrome P450 2C9, sequence (P11712 whole entry): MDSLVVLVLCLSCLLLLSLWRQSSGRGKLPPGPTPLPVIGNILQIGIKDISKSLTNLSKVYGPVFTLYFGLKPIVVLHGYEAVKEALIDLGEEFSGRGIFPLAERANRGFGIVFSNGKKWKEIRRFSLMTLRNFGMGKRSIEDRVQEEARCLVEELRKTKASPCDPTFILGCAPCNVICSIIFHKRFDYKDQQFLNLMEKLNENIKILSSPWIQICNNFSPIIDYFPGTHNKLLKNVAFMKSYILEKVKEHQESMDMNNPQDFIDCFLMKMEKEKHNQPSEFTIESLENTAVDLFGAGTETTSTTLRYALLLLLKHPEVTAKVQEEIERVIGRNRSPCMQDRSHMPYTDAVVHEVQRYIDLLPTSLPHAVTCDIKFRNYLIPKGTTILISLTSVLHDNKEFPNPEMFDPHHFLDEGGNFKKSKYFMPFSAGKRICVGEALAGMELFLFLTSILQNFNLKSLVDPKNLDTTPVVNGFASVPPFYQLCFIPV

- Cmax [1]: 9 µM
- IC50 (Cytochrome P450 2C9): 3 µM
- inhibition at 10 µM (MAO-B): 54%
- clearance [6]: 7.2 mL/min/kg
- AUC/dose (Mus musculus [7]): 1.7 µg·h/mL
- bioavailability [8]: 66%
Structure (SMILES): CC(C)OC(=O)N1CCC(Oc2ncnc3c2CCN3c2ccc(S(C)(=O)=O)cc2F)CC1
- Activity (Rattus norvegicus [2]): Active
- Activity (Mus musculus [3]): inactive
- Activity (Mus musculus [4]): inactive
- fold change (FC) (Mus musculus [5]): 3
- Activity (PCC): Active
- Activity (Rattus norvegicus [9]): inactive

— ChEMBL document CHEMBL2176966, “Discovery of 6,7-dihydro-5H-pyrrolo[2,3-a]pyrimidines as orally available G protein-coupled receptor 119 agonists” (J Med Chem, 2012)
